Test results published in BindingDB's records for doi:10.1021/jm00192a005 (1979).

Target: T1, Thymidine kinase, cytosolic (Cricetulus griseus, UniProt P09768)
T1 sequence (P09768 whole entry): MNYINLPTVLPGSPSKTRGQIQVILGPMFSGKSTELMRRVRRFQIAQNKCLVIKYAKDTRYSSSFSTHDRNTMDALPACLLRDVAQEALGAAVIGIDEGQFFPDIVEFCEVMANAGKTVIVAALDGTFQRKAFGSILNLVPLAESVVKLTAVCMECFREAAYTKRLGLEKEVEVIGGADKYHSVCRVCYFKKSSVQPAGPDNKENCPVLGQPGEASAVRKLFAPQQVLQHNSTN
Experiment: Competitive inhibition of thymidine kinase in BHK21 (C13) cells using thymidine as substrate assessed as formation of TMP by Lineweaver-Burk plot analysis
Method in brief: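 BHK21(C13) cells sonicated in 0.05 M NaCl; 100000g supernatant stored in 50% glycerol at 4 °C. Assay in Tris-HCl 0.05 M pH 8.0, ATP 5 mM, MgCl2 2.5 mM, [14C]thymidine at four or more levels from 3.6 to 18 μM, two inhibitor levels plus a no-inhibitor control, duplicates, 10 min at 37 °C. [14C]TMP captured on DEAE-cellulose disks and counted by scintillation; Ki taken from Lineweaver-Burk plots.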

Row | Compound | Ki [µM]
1 | Cc1cn([C@H]2C[C@H](O)[C@@H](CSCCCC(=O)O)O2)c(=O)[nH]c1=O | 1200
2 | CC(=O)NC[C@H]1O[C@@H](n2cc(C)c(=O)[nH]c2=O)C[C@@H]1O [N-[(2R,5R)-3-Hydroxy-5-(5-methyl-2,4-dioxo-3,4-dihydro-2H-pyrimidin-1-yl)-tetrahydro-furan-2-ylmethyl]-acetamide] | 6500
3 | CCCCNC[C@H]1O[C@@H](n2cc(C)c(=O)[nH]c2=O)C[C@@H]1O | 270
4 | N#Cc1cn([C@H]2C[C@H](O)[C@@H](CO)O2)c(=O)[nH]c1=O | 220
5 | Nc1cn([C@H]2C[C@H](O)[C@@H](CO)O2)c(=O)[nH]c1=O | 450
6 | CC(=O)N[C@H]1C[C@H](n2cc(C)c(=O)[nH]c2=O)O[C@@H]1CO | 2500
7 | CCCCCCNC[C@H]1O[C@@H](n2cc(C)c(=O)[nH]c2=O)C[C@@H]1O | 180
8 | CC(=O)NCC(O)[C@H]1O[C@@H](n2cc(C)c(=O)[nH]c2=O)C[C@@H]1O (stereo partly drawn) | 270
9 | Cc1cn([C@H]2C[C@H](O)[C@@H](CSCCO)O2)c(=O)[nH]c1=O | 800
10 | CCNC[C@H]1O[C@@H](n2cc(C)c(=O)[nH]c2=O)C[C@@H]1O | 190
11 | CC(=O)NCCNC[C@H]1O[C@@H](n2cc(C)c(=O)[nH]c2=O)C[C@@H]1O | 250
12 | NCc1cn([C@H]2C[C@H](O)[C@@H](CO)O2)c(=O)[nH]c1=O | 1700
13 | Cc1cn([C@H]2C[C@H](O)[C@@H](CSCCC(=O)O)O2)c(=O)[nH]c1=O | 500
14 | CC(=O)N(C)CCN(C)C[C@H]1O[C@@H](n2cc(C)c(=O)[nH]c2=O)C[C@@H]1O | 900
15 | CCC(=O)NCC(O)[C@H]1O[C@@H](n2cc(C)c(=O)[nH]c2=O)C[C@@H]1O (stereo partly drawn) | 160
16 | CCCCCn1c(=O)c(C)cn([C@H]2C[C@H](O)[C@@H](CO)O2)c1=O | 72
17 | CCS[C@H]1C[C@H](n2cc(C)c(=O)[nH]c2=O)O[C@@H]1CO | 12
18 | CCCCCCN(C[C@H]1O[C@@H](n2cc(C)c(=O)[nH]c2=O)C[C@@H]1O)C(C)=O | 4400
